Data set [1] addresses Mu-type opioid receptor (Homo sapiens, UniProt P35372). The experiment in a line: Agonist activity at human MOR expressed in CHO cells assessed as inhibition of forskolin-induced cAMP accumulation after 30 mins by luminescence assay. It is filed as functional, cell-based. In a few lines:
(§1)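 CHO cells stably expressing KOR or MOR, plated at 10 000 cells/well and incubated overnight at 37 °C. Compounds given as 10-point serial dilutions (1% DMSO final) with 20 μM forskolin final in HBSS/10 mM HEPES. Incubation 30 min at 37 °C, then detection reagents overnight at room temperature. HitHunter cAMP luminescence read-out; data normalized to vehicle and forskolin-only controls, nonlinear regression.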
In general terms: Changes in cAMP serve as a functional read-out for many G protein-coupled receptors.

The subject of data set [2] is Rattus norvegicus. Description: Toxicity in Sprague-Dawley rat assessed as inactive lever pressing during extinction period at 1 mg/kg, ip. The data set is classed as organism-based. More on the design: dose 1 mg/kg, route intraperitoneal. The conditions noted are these: in vivo. In outline:
(§2)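 Male Sprague-Dawley rats (300–350 g) trained to IV cocaine self-administration (0.5 mg/kg/infusion) on FR5 in 2 h daily sessions, then extinction with saline-heparin and cocaine-prime (20 mg/kg) reinstatement. Agonist given ip in DMSO:Tween 80:water 2:1:7 10 min before prime.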

In data set [3] the test system is Rattus norvegicus. The experiment in a line: Toxicity in Sprague-Dawley rat assessed as inactive lever pressing during self administration period at 1 mg/kg, ip. More on the design: dose 1 mg/kg, route intraperitoneal. The data set is classed as organism-based. The conditions noted are these: in vivo. In a few lines:
as §2

In data set [4] the test system is Rattus norvegicus. Description: Toxicity in Sprague-Dawley rat assessed as inactive lever pressing during extinction period at 0.3 mg/kg, ip. It is filed as organism-based. Further details: dose 0.3 mg/kg, route intraperitoneal. To be noted: in vivo. In outline:
as §2

The test system of data set [5] is Rattus norvegicus. The experiment in a line: Toxicity in Sprague-Dawley rat assessed as inactive lever pressing during self administration period at 0.3 mg/kg, ip. It is filed as organism-based. Further details: dose 0.3 mg/kg, route intraperitoneal. The conditions noted are these: in vivo. In a few lines: as §2
Data set [6] has as its system Rattus norvegicus. The experiment in a line: Toxicity in Sprague-Dawley rat assessed as inactive lever pressing during reinstatement period at 0.3 mg/kg, ip. It is filed as organism-based. More on the design: dose 0.3 mg/kg, route intraperitoneal. The conditions noted are these: in vivo. In outline:
as §2

The subject of data set [7] is Rattus norvegicus. The experiment in a line: Toxicity in Sprague-Dawley rat assessed as inactive lever pressing during reinstatement period at 1 mg/kg, ip. It is filed as organism-based. The conditions noted are these: in vivo. Further details: dose 1 mg/kg, route intraperitoneal. In a few lines: as §2
The subject of data set [8] is Rattus norvegicus. Description: Inhibition of cocaine-prime-induced reinstatement in Sprague-Dawley rat at 0.3 to 1 mg/kg, ip administered 10 mins prior to cocaine challenge relative to vehicle-treated control. It is filed as functional, organism-based. In outline:
(§3)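 Male Sprague-Dawley rats (300–350 g) self-administered IV cocaine (0.5 mg/kg/infusion, jugular cannula) in daily 2 h sessions on FR5 until stable (<20% variation over 3 days). Extinction with saline-heparin and no light cue until responses fell below 20% of baseline. Agonist given ip in DMSO:Tween 80:water 2:1:7 10 min before a cocaine prime (20 mg/kg). Active lever presses recorded.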

Data set [9] relates to Rattus norvegicus. The experiment in a line: Inhibition of cocaine-prime-induced reinstatement in Sprague-Dawley rat at 1 mg/kg, ip administered 10 mins prior to cocaine challenge relative to vehicle-treated control. The data set is classed as functional, organism-based. More on the design: dose 1 mg/kg. In outline: as §3
Data set [10] addresses Kappa-type opioid receptor (Homo sapiens, UniProt P41145). The experiment in a line: Agonist activity at human KOR expressed in CHO cells assessed as inhibition of forskolin-induced cAMP accumulation after 30 mins by luminescence assay. It is filed as functional, cell-based. In outline: as §1
Data set [11] relates to Rattus norvegicus. Description: Inhibition of cocaine-prime-induced reinstatement in Sprague-Dawley rat at 0.1 to 0.3 mg/kg, ip administered 10 mins prior to cocaine challenge relative to vehicle-treated control. The data set is classed as functional, organism-based. In a few lines:
as §3

Each structure is given as a SMILES string. Calls of active or inactive are those of the source. No cut-off for these calls is given here.

Kappa-type opioid receptor, sequence (P41145 whole entry): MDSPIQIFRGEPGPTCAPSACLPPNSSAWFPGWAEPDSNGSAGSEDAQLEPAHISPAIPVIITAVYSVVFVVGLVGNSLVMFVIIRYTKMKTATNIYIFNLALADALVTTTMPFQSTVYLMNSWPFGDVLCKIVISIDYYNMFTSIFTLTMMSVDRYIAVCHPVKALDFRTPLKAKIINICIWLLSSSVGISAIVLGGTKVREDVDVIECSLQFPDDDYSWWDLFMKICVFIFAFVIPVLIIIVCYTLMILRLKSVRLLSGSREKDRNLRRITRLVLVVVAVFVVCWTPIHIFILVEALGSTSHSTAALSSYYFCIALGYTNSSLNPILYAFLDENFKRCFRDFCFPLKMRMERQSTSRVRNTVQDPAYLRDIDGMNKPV
Mu-type opioid receptor, sequence (P35372 whole entry): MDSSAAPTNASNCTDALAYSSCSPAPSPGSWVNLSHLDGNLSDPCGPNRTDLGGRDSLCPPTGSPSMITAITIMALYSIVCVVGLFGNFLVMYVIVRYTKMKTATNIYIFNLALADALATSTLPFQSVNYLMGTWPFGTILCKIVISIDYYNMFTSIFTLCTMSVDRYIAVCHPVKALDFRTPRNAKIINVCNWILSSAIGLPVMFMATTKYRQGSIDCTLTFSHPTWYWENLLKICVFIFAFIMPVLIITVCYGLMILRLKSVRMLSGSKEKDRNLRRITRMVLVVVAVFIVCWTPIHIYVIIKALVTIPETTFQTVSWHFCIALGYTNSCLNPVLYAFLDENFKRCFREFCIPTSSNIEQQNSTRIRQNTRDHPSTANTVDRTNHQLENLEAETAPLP

The term EC50 denotes the midpoint of the concentration-response curve. As for `COC(=O)[C@@H]1C[C@H](OC(C)=O)C(=O)[C@H]2[C@@]1(C)CC[C@H]1C(=O)O[C@H](c3ccoc3Br)C[C@]21C`, the EC50 in data set [1] is at least 10000 nM. Also, the Activity result in [2], in [3], in [4], in data set [5], in data set [6] and in data set [7] was “Non-toxic” each time. For the same compound, in [8], the inhibition result is “Active”.

What is called Emax is the maximal effect, on the per cent scale that the assay sets. On to `COC(=O)[C@@H]1C[C@H](OC(C)=O)C(=O)[C@H]2[C@@]1(C)CC[C@H]1C(=O)O[C@H](c3ccoc3C)C[C@]21C`, for which the EC50 is at least 10000 nM in data set [1] and 0.41 nM in data set [10]. Besides, the Activity result in data set [2], in data set [3], in data set [4], in data set [5], in data set [6] and in data set [7] was “Non-toxic” in each case. For the same compound, the inhibition result in data set [9] is “inactive”. Also, in [10], the Emax is 100%.

With `C#Cc1occc1[C@@H]1C[C@]2(C)[C@H]3C(=O)[C@@H](OC(C)=O)C[C@@H](C(=O)OC)[C@]3(C)CC[C@H]2C(=O)O1`, the 50% effective concentration (EC50) is at least 10000 nM in data set [1] and 0.019 nM in data set [10]. In addition, the Activity result in data set [2], in data set [3], in data set [4], in [5], in data set [6] and in [7] was “Non-toxic” each time. Besides, the Emax in data set [10] turned out to be 100%. Besides, in data set [11], the inhibition entry is “Active”.
